These results are taken from ChEMBL document CHEMBL1122638, “8-Methoxypsoralen-nucleic acid photoreaction. Effect of methyl substitution on pyrone vs. furan photoaddition” (J Med Chem, 1984).

Format in all cases: functional
Assay [1] is described as follows: Furan monoadduct and diadduct distribution (products resulting from photoaddition with the nucleic acid poly (dA-dT)) after 10 min irradiation at 360 nm. Put shortly: (§1)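 Alternating poly(dA-dT)·poly(dA-dT), 1 mg (1.5 µmol base pairs) in 1 mL 10 mM Tris pH 7.2, with 0.3 µmol tritiated psoralen added in 95% EtOH. Irradiated 10 min at 10 °C. Polymer ethanol-reprecipitated, then digested sequentially with DNase II (pH 5, 37 °C), phosphodiesterase II (pH 7) and alkaline phosphatase (pH 7.8-8.0). Adducts resolved by reverse-phase HPLC (water-methanol gradient, pH 2.2 phosphate), with A254 and ³H scintillation counting.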

Assay [2] is described as follows: Pyrone monoadduct distribution (product resulting from photoaddition with the nucleic acid poly (dA-dT)) after 10 min irradiation at 360 nm. Put shortly: as §1
The nature of assay [3]: Total radioactivity after 10 min irradiation at 360 nm. The procedure, abridged:
as §1

Assay [4] can be described thus: Total radioactivity (pyrone monoadduct, furan monoadduct and diadduct resulting from photoaddition with the nucleic acid poly (dA-dT)) after 10 min irradiation at 360 nm. The procedure, abridged: as §1

Each structure is given as a SMILES string.

As to `COc1c2occc2cc2c(C)cc(=O)oc12`, the Radioactivity was found to be 94% in assay [1], 2% in assay [2] and 96% in assay [3].

Take `COc1c2oc(C)cc2cc2c(C)cc(=O)oc12`: the Radioactivity in assay [1] was 94%; in assay [2] it was 2%; in assay [3], 96%.

`COc1c2occc2cc2ccc(=O)oc12`: the Radioactivity is 75% in assay [1], 19% in assay [2] and 94% in assay [4].

On to `COc1c2oc(C)cc2cc2ccc(=O)oc12`, for which the Radioactivity in assay [1] came out at 73%; in assay [2] it was 17%; in assay [3], 90%.
